Assay outcomes from PubChem.
A selection: hits, their analogues and other compounds. The true share with any hit is near 2.2%.
S100A4 inh HTS = S100A4-myosin IIA interaction inhibition; AID 652163; inhibition, % at 10.7 µM; P26447; actives 0.14% (n = 360,000); S100A4/TAMRA-MyoIIA peptide fluorescence polarization;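 active = mean inhibition of at least 70% across replicates, with every replicate also reaching that level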
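Test system: S100A4 monomer protein. Medium: HEPES buffer with Ca2+, pH 7.2. Reagent: fluorescent myosin IIA peptide, 5 nM. Compound dosing: single-point compound testing. Timing: 5 min between mix addition and reading. Benchmarks: DMSO neutral and TFP positive wells.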
dFosB act = enhances mouse delta FosB homodimer DNA binding; P13346; purified delta FosB, TAMRA-CDK5 oligo fluorescence polarization; percent of positive-control signal above neutral wells; activation, % at 25 µM; actives 0.99% (n = 340,000); AID 493131;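 active = mean activation above about 17%, with every replicate also reaching it, limit read from the data, passing the limit was not always enough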
Target sequence (P13346 whole entry, looked up): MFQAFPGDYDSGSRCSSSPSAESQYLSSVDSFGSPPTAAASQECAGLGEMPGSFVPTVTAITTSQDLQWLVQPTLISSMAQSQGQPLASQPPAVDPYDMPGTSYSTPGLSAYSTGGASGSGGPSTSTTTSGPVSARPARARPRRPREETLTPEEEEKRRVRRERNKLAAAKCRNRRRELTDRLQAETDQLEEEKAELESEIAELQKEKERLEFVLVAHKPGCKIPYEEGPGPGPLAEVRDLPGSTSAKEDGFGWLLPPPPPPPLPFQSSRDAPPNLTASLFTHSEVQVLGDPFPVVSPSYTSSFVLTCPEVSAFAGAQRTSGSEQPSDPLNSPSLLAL
CFTR F508del cor = CFTR F508del correction in bronchial cells; CFBE cells, YFP halide quenching; stimulated with forskolin plus potentiator P3; % fluorescence drop versus neutral controls; activity (quench increase), % at 7.58 µM; actives 0.36% (n = 350,000);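 active = mean added fluorescence quench of at least 8% versus neutral control, with both replicates also reaching 8%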;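 also: cells transiently co-express mutant CFTR-F508del with the halide-sensitive YFP; corrector assay measuring rescue of mutant channel to the surface after 24 h compound exposure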
FGF22 binding = FGF22 (human) thermal shift binding. Q9HCT0. recombinant FGF22 thermal shift, SYPRO orange fluorescence; percent of sucrose octasulfate shift, DMSO zero. activity (Tm shift, normalised), % at 9.99 µM. actives 1.5% (n = 340,000). AID 651658;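 active = mean Tm shift, scaled 0 neutral to 100 positive control, at about 1.3% or above, every replicate too, limit read from the data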
Target sequence (Q9HCT0 whole entry, looked up): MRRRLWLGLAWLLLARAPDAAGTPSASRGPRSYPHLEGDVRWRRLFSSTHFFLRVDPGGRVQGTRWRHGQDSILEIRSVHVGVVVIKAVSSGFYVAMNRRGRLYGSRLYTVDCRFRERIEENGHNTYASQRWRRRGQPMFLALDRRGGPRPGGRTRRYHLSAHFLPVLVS
* hit, by the source's call; . = not tested or not shown; ! = repeats disagree.

SMILES	S100A4 inh HTS	dFosB act	CFTR F508del cor	FGF22 binding
C[C@@H]1CN([C@@H](C)CO)C(=O)c2cccc(NS(=O)(=O)c3ccc(F)cc3)c2O[C@@H]1CN(C)Cc1ccc(Cl)c(Cl)c1	5	.	0	-1
O=C(Nc1cccc(Cl)c1)N1CCN(c2ncccn2)CC1	.	-6	.	.
CO/N=C\CC(=O)Nc1ccc(F)cc1	.	-2	.	.
O=C(CN1CCN(Cc2ccccc2)CC1)Nc1cccc(S(=O)(=O)N2CCCCCC2)c1	-1	-13	1	43*
O=C1CNC(=S)N1Cc1ccccc1	0	5	-1	43*
O=C(CCl)N=c1sccn1Cc1ccc(Cl)cc1Cl	1	1	-5	44*
NC(=O)c1ccc(NC(=O)c2cncn2-c2ccccc2)cc1	1	1	1	0
Nc1c2ccccc2nc2ccccc12	-1	-12	20*	0
CCCN1CCc2c(sc(NC(=O)c3ccc(S(=O)(=O)N(C)c4ccccc4)cc3)c2C(N)=O)C1	4	42*	.	.
Cc1ccc(NC(=O)COC(=O)/C=C/c2ccc(Br)o2)cc1S(=O)(=O)N(C)C	-3	-17	-1	43*
CCOC=C1SC(=S)N(c2ccccc2OC)C1=O	127*	.	-1	0
CN1C(=O)c2cc(NC(=O)c3ccc(F)cc3)ccc2OC[C@H]2O[C@@H](CC(=O)NCC3CCCCC3)CC[C@H]21	4	.	-4	0
C[C@H](CO)N1C[C@H](C)[C@@H](CN(C)S(C)(=O)=O)OCCCC[C@H](C)Oc2ccc(NC(=O)CCC(F)(F)F)cc2C1=O	.	.	1	.
CCN(CC)c1ccc(Nc2nc(N3CCOCC3)c3ccccc3n2)cc1	.	-1	.	.
COc1cccc(-c2ccc([C@@H]3[C@@H](CO)N4C(=O)CN(C(=O)C5CCOCC5)C[C@@H]34)cc2)c1	40	.	-1	.
CC(=O)c1ccc(NC(=O)Nc2ccncc2)cc1	0	-20	-2	43
CC(=O)Nc1cc(C(=O)N2CCc3ccccc3C2)ccc1Sc1ccc(Cl)cc1	1	-1	.	0
Cc1cc(NCc2ccccn2)n2nc(C)c(-c3ccccc3)c2n1	18	-13	12*	0
COc1ccc(S(=O)(=O)/N=C2/NC(=O)/C(=C/c3ccco3)S2)cc1	-2	-16	-1	1.4*
Cc1cc(/C=N/n2c(COc3ccccc3C)nc3ccccc3c2=O)c(O)c([N+](=O)[O-])c1	-2	-23	8.2*	1
O=C(N/N=C/c1c(O)ccc2ccccc12)c1ccc(CO)nc1	11	13	14*	0
COc1ccc(C(=O)Nc2ccccc2C(=O)Nc2ccccc2)cc1	-3	.	8.8*	0
CC(C)NC(=O)N(C)C[C@H]1Oc2ccc(NC(=O)c3ccncc3)cc2C(=O)N([C@@H](C)CO)C[C@H]1C	-42	.	0	.
Cc1cccc(NC(=O)CN2C(=O)S/C(=C\c3ccc(O)c([N+](=O)[O-])c3)C2=O)c1	-15	3	-2	44*
C[C@@H]1CN([C@@H](C)CO)C(=O)c2cc(NC(=O)CCCN(C)C)ccc2O[C@H]1CN(C)C(=O)Nc1ccc(F)cc1	-2	.	-2	0
SMILES	S100A4 inh HTS	dFosB act	CFTR F508del cor	FGF22 binding
Cc1cccc(S(=O)(=O)N2[C@@H]3CNC[C@H]2C3c2ccc(-c3ccccc3C)cc2)c1 (some centres not stated)	-12	.	1	.
O=C(c1cc(F)ccc1F)C1CCCN(C(=O)CCN2CCCCO2)C1 (configuration not stated)	36	-1	.	43*
CC(OC(=O)CCCC(=O)Nc1ccc(F)cc1)C(=O)c1ccccc1 (configuration not stated)	2	-10	9.4*	0
NNC(=O)c1ccccc1-n1cccc1	-6	-1	1	43*
COc1cccc(C#Cc2cnc3c(c2)C(=O)N([C@H](C)CO)C[C@H](C)[C@H](CN(C)C(=O)C2CCC2)O3)c1	25	.	3	0
CCC(=O)/C=C1/Sc2ccc(OC)cc2N1CCO	-6	3	0	43*
CC(C)NC(=O)N(C)C[C@H]1Oc2ccc(NC(=O)Nc3ccc4c(c3)OCO4)cc2CC(=O)N([C@H](C)CO)C[C@H]1C	6	.	-2	0
COc1ccccc1NC(=O)Cn1c(O)c(N=NC(=O)c2ccccc2O)c2ccccc21	-4	70*	-4	0
CC(=O)c1sc(NC(=O)CCCOc2ccc(Cl)cc2)nc1C	-3	4	-1	43*
CCCCNC(=O)c1onc(CSc2ccc(Cl)cc2)c1C(=O)NCCCC	-1	-5	3	35*
CO[C@H](CN(C)S(=O)(=O)c1cccc(Cl)c1)[C@H](C)CN([C@@H](C)CO)S(=O)(=O)c1ccc(Cl)cc1	11	.	0	0
CN(C)Cc1cc(C(C)(C)c2ccccc2)ccc1O	2	-12	-1	43*
Cc1cccc2cc(/C=N/NC(=O)c3ccccc3O)c(Cl)nc12	-7	8	.	0
O=C(CCC(=O)N1CCN(S(=O)(=O)c2ccc(Cl)cc2)CC1)Nc1ccc(Cl)cc1Cl	0	-12	1	43*
c1ccc(CN2CCN(c3nc(NCc4ccco4)c4ccccc4n3)CC2)cc1	.	28*	.	.
C/C(CC(=O)Nc1ccc(Cl)cc1Cl)=N\NC(=O)c1ccncc1	2	3	2	0
CC(C)c1ccc(/C=N/Nc2ccc(C(=O)O)cc2)cc1	17	-7	-1	44*
Cc1noc(C)c1S(=O)(=O)Nc1ccc2c(c1)C(=O)N([C@H](C)CO)C[C@H](C)[C@H](CN(C)C(=O)C1CCCCC1)OCCCC[C@@H](C)O2	-9	.	0	-1
CCCC#Cc1cnc2c(c1)C(=O)N([C@H](C)CO)C[C@@H](C)[C@H](CN(C)C(=O)c1ccc3c(c1)OCO3)O2	3	.	0	0
COCCn1c(Cc2cccn2C)nnc1SCC(=O)NCc1ccc2c(c1)OCO2	0	-1	2	44*
COc1ccc(C(=O)/C=C/c2ccc(N(C)C)cc2)c(OC)c1	-9	-4	18*	0
CCCNC(=O)Nc1ccc2c(c1)OC[C@H](C)N(C(=O)C1CC1)C[C@H](C)[C@@H](OC)CN(C)C2=O	93*	.	1	0
CCCC#Cc1ccc2c(c1)O[C@H](CN(C)C(=O)CC1CC1)[C@@H](C)CN([C@@H](C)CO)S2(=O)=O	-5	.	-2	0
CN(Cc1ccco1)c1ncnc2ccc(-c3ccc4c(ccn4C)c3)cc12	-8	3	14*	0
COc1ccccc1CNC(=O)C1CCN(S(=O)(=O)c2ccc(-n3cnnn3)cc2)CC1	2	-2	3	0
C[C@@H]1CN([C@H](C)CO)S(=O)(=O)c2ccc(C3=CCCCC3)cc2O[C@@H]1CN(C)Cc1cncnc1	107*	.	-2	0
C[C@@H]1CN([C@H](C)CO)S(=O)(=O)c2ccc(-c3ccccc3F)cc2O[C@H]1CN(C)C	-6	.	0	0
